Results from ChEMBL document CHEMBL1240380, “Acinetobacter baumannii increases tolerance to antibiotics in response to monovalent cations” (Antimicrob Agents Chemother, 2010).
Calls of active or inactive are those of the source. No cut-off for these calls is given here.

Experiments:
Acinetobacter baumannii [1] = experiment: Antibacterial activity against Acinetobacter baumannii isolate 2824 isolated from human urine; type: functional, organism-based
Acinetobacter baumannii [2] = experiment: Antibacterial activity against Acinetobacter baumannii isolate 5191 isolated from human urine; type: functional, organism-based
Acinetobacter baumannii [3] = experiment: Antibacterial activity against Acinetobacter baumannii isolate 510 isolated from human sputum; type: functional, organism-based
Acinetobacter baumannii [4] = experiment: Antibacterial activity against Acinetobacter baumannii isolate 4860 isolated from human urine; type: functional, organism-based
Acinetobacter baumannii [5] = experiment: Antibacterial activity against Acinetobacter baumannii isolate 2898 isolated from human ankle; type: functional, organism-based
Acinetobacter baumannii [6] = experiment: Antibacterial activity against Acinetobacter baumannii ATCC 17978 assessed as bacterial growth at 4.5 mg/L in presence of 150 mM NaCl; type: functional
How it was run: (§1)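 Overnight cultures were diluted 1:100 in NaCl-free MHB and grown to OD600 0.4. They were then diluted to 10^5 CFU/ml in MHB with or without 150 mM NaCl, plus or minus antibiotic. Growth was run in triplicate for 12 h at 37°C with shaking at 180 rpm, and OD600 was read every 2 h.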

Acinetobacter baumannii [7] = experiment: Antibacterial activity against Acinetobacter baumannii using MHB medium assessed as bacterial growth at 4.5 mg/L after 12 hrs in presence of 30 mg/L efflux pump inhibitor PAbetaN; type: functional, organism-based
Acinetobacter baumannii [8] = experiment: Antibacterial activity against Acinetobacter baumannii ATCC 17978 isolated from human CSF; type: functional, organism-based
Acinetobacter baumannii [9] = experiment: Antibacterial activity against Acinetobacter baumannii using MHB medium assessed as bacterial growth at 4.5 mg/L in presence of 150 mM of KCl; type: functional, organism-based
How it was run: as §1, with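 “Growth-curve challenge with 150 mM KCl in place of NaCl. Overnight” for “Overnight”, “KCl,” for “NaCl,”, “plus” for “plus or minus”, “Cultures ran” for “Growth was run”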

Acinetobacter baumannii [10] = experiment: Antibacterial activity against Acinetobacter baumannii using MHB medium with 150 mM assessed as bacterial growth at 4.5 mg/L after 12 hrs in presence of 30 mg/L efflux pump inhibitor PAbetaN; type: functional, organism-based
Acinetobacter baumannii [11] = experiment: Antibacterial activity against Acinetobacter baumannii ATCC 17978 assessed as bacterial growth at 1.125 mg/L in presence of 150 mM NaCl; type: functional
How it was run: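 Strain grown overnight, diluted 1:100 in MHB without NaCl and grown to OD600 0.4. Then diluted to 10^5 CFU/ml in MHB supplemented with 150 mM NaCl, with or without gentamicin 1.125 mg/liter. Incubated 12 h at 37°C with shaking at 180 rpm, in triplicate. Growth followed by OD600 every 2 h.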

Acinetobacter baumannii [12] = experiment: Antibacterial activity against Acinetobacter baumannii ATCC 17978 assessed as bacterial growth at 0.0625 mg/L in presence of 150 mM NaCl; type: functional; how it was run: as §1
Acinetobacter baumannii [13] = experiment: Antibacterial activity against Acinetobacter baumannii ATCC 17978 using MHB medium with 150 mM NaCl assessed as bacterial growth at 0.75 mg/L after 12 hrs; type: functional, organism-based; how it was run: as §1
Acinetobacter baumannii [14] = experiment: Antibacterial activity against Acinetobacter baumannii isolate 5191 using MHB medium assessed as bacterial growth at 0.75 mg/L after 12 hrs; type: functional, organism-based; how it was run: as §1
Acinetobacter baumannii [15] = experiment: Antibacterial activity against Acinetobacter baumannii isolate 510 using MHB medium after 24 hrs; type: functional, organism-based
How it was run: (§2)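 MIC by CLSI broth microdilution in MHB, with the medium supplemented with 150 mM NaCl where indicated. The read-out was taken after 24 h of drug exposure.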

Acinetobacter baumannii [16] = experiment: Antibacterial activity against Acinetobacter baumannii isolate 2824 using MHB medium after 24 hrs; type: functional, organism-based; how it was run: as §2
Acinetobacter baumannii [17] = experiment: Antibacterial activity against Acinetobacter baumannii isolate 5191 using MHB medium with 150 mM NaCl assessed as bacterial growth at 0.75 mg/L after 12 hrs; type: functional, organism-based; how it was run: as §1
Acinetobacter baumannii [18] = experiment: Antibacterial activity against Acinetobacter baumannii isolate 2824 using MHB medium with 150 mM NaCl after 24 hrs; type: functional, organism-based; how it was run: as §2
Acinetobacter baumannii [19] = experiment: Antibacterial activity against Acinetobacter baumannii using MHB medium with 150 mM assessed as bacterial growth at 1.5 mg/L after 12 hrs in presence of 30 mg/L efflux pump inhibitor PAbetaN; type: functional, organism-based
Acinetobacter baumannii [20] = experiment: Antibacterial activity against Acinetobacter baumannii isolate 510 using MHB medium assessed as bacterial growth at 0.75 mg/L after 12 hrs; type: functional, organism-based; how it was run: as §1
Acinetobacter baumannii [21] = experiment: Antibacterial activity against Acinetobacter baumannii ATCC 17978 using MHB medium after 24 hrs; type: functional; how it was run: as §2
Acinetobacter baumannii [22] = experiment: Antibacterial activity against Acinetobacter baumannii isolate 4860 using MHB medium after 24 hrs; type: functional, organism-based; how it was run: as §2
Acinetobacter baumannii [23] = experiment: Antibacterial activity against Acinetobacter baumannii ATCC 17978 using MHB medium with 150 mM NaCl after 24 hrs; type: functional; how it was run: as §2
Acinetobacter baumannii [24] = experiment: Antibacterial activity against Acinetobacter baumannii isolate 2898 using MHB medium with 150 mM NaCl after 24 hrs; type: functional, organism-based; how it was run: as §2
Acinetobacter baumannii [25] = experiment: Antibacterial activity against Acinetobacter baumannii isolate 5191 using MHB medium with 150 mM NaCl after 24 hrs; type: functional, organism-based; how it was run: as §2
Acinetobacter baumannii [26] = experiment: Antibacterial activity against Acinetobacter baumannii isolate 2898 using MHB medium with 150 mM NaCl assessed as bacterial growth at 0.75 mg/L after 12 hrs; type: functional, organism-based; how it was run: as §1
Acinetobacter baumannii [27] = experiment: Antibacterial activity against Acinetobacter baumannii isolate 2898 using MHB medium after 24 hrs; type: functional, organism-based; how it was run: as §2
Acinetobacter baumannii [28] = experiment: Antibacterial activity against Acinetobacter baumannii isolate 510 using MHB medium with 150 mM NaCl assessed as bacterial growth at 0.75 mg/L after 12 hrs; type: functional, organism-based; how it was run: as §1
Acinetobacter baumannii [29] = experiment: Antibacterial activity against Acinetobacter baumannii isolate 510 using MHB medium with 150 mM NaCl after 24 hrs; type: functional, organism-based; how it was run: as §2
Acinetobacter baumannii [30] = experiment: Antibacterial activity against Acinetobacter baumannii isolate 2898 using MHB medium assessed as bacterial growth at 0.75 mg/L after 12 hrs; type: functional, organism-based; how it was run: as §1
Acinetobacter baumannii [31] = experiment: Antibacterial activity against Acinetobacter baumannii ATCC 17978 using MHB medium assessed as bacterial growth at 0.75 mg/L after 12 hrs; type: functional, organism-based; how it was run: as §1
Acinetobacter baumannii [32] = experiment: Antibacterial activity against Acinetobacter baumannii isolate 5191 using MHB medium after 24 hrs; type: functional, organism-based; how it was run: as §2
Acinetobacter baumannii [33] = experiment: Antibacterial activity against Acinetobacter baumannii isolate 4860 using MHB medium with 150 mM NaCl after 24 hrs; type: functional, organism-based; how it was run: as §2
Acinetobacter baumannii [34] = experiment: Antibacterial activity against Acinetobacter baumannii using MHB medium assessed as bacterial growth at 0.75 mg/L in presence of 150 mM of KCl; type: functional, organism-based
How it was run: as §1, with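 “Growth-curve challenge with 150 mM KCl in place of NaCl. Overnight” for “Overnight”, “KCl,” for “NaCl,”, “plus” for “plus or minus”, “Cultures ran” for “Growth was run”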

Acinetobacter baumannii [35] = experiment: Antibacterial activity against Acinetobacter baumannii isolate 4860 using MHB medium with 150 mM NaCl assessed as bacterial growth at 0.75 mg/L after 12 hrs; type: functional, organism-based; how it was run: as §1
Acinetobacter baumannii [36] = experiment: Antibacterial activity against Acinetobacter baumannii using MHB medium assessed as bacterial growth at 1.5 mg/L after 12 hrs in presence of 30 mg/L efflux pump inhibitor PAbetaN; type: functional, organism-based
Acinetobacter baumannii [37] = experiment: Antibacterial activity against Acinetobacter baumannii using MHB medium with NaCl in presence of efflux pump inhibitor PAbetaN; type: functional, organism-based
How it was run: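 Cells in MHB with or without 150 mM NaCl were pretreated with 60 mg/liter PAβN for 30 min at room temperature before antibiotic was added. Cultures at 10^5 CFU/ml were then grown in triplicate for 12 h at 37°C with shaking at 180 rpm, and OD600 was monitored every 2 h.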

Acinetobacter baumannii [38] = experiment: Antibacterial activity against Acinetobacter baumannii isolate 2824 using MHB medium with 150 mM NaCl assessed as bacterial growth at 0.75 mg/L after 12 hrs; type: functional, organism-based; how it was run: as §1
Acinetobacter baumannii [39] = experiment: Antibacterial activity against Acinetobacter baumannii isolate 4860 using MHB medium assessed as bacterial growth at 0.75 mg/L after 12 hrs; type: functional, organism-based; how it was run: as §1
Acinetobacter baumannii [40] = experiment: Antibacterial activity against Acinetobacter baumannii ATCC 17978 assessed as bacterial growth at 0.75 mg/L in presence of 150 mM NaCl; type: functional; how it was run: as §1
Acinetobacter baumannii [41] = experiment: Antibacterial activity against Acinetobacter baumannii isolate 2824 using MHB medium assessed as bacterial growth at 0.75 mg/L after 12 hrs; type: functional, organism-based; how it was run: as §1

With `CC(C)(O/N=C(\C(=O)N[C@@H]1C(=O)N2C(C(=O)[O-])=C(C[n+]3ccccc3)CS[C@H]12)c1csc(N)n1)C(=O)O` the Activity (Acinetobacter baumannii [1]) was “inactive”, the Activity (Acinetobacter baumannii [2]) was “inactive” and the Activity (Acinetobacter baumannii [3]) was “inactive”. For the same compound, the Activity (Acinetobacter baumannii [4]) was “inactive” and the Activity (Acinetobacter baumannii [5]) was “inactive”.

`NCC[C@H](O)C(=O)N[C@@H]1C[C@H](N)[C@@H](O[C@H]2O[C@H](CN)[C@@H](O)[C@H](O)[C@H]2O)[C@H](O)[C@H]1O[C@H]1O[C@H](CO)[C@@H](O)[C@H](N)[C@H]1O` was tested, and the Activity (Acinetobacter baumannii [6]) was “inactive”, the Activity (Acinetobacter baumannii [1]) was “inactive” and the Activity (Acinetobacter baumannii [2]) was “inactive”. For the same compound, the Activity (Acinetobacter baumannii [7]) was “Active”, the Activity (Acinetobacter baumannii [8]) was “Active” and the Activity (Acinetobacter baumannii [9]) was “inactive”. The Activity (Acinetobacter baumannii [3]) was “inactive”, the Activity (Acinetobacter baumannii [4]) was “inactive” and the Activity (Acinetobacter baumannii [10]) was “inactive”. The Activity (Acinetobacter baumannii [5]) was “inactive”.

For `CO/N=C(\C(=O)N[C@@H]1C(=O)N2C(C(=O)O)=C(CSc3nc(=O)c(O)nn3C)CS[C@H]12)c1csc(N)n1`, the Activity (Acinetobacter baumannii [1]) was “inactive”, the Activity (Acinetobacter baumannii [2]) was “inactive” and the Activity (Acinetobacter baumannii [3]) was “inactive”. For the same compound, the Activity (Acinetobacter baumannii [4]) was “inactive” and the Activity (Acinetobacter baumannii [5]) was “inactive”.

In the case of GENTAMICIN, the Activity (Acinetobacter baumannii [1]) is reported as “inactive”, the Activity (Acinetobacter baumannii [2]) is reported as “inactive” and the Activity (Acinetobacter baumannii [8]) is reported as “Active”. For the same compound, the Activity (Acinetobacter baumannii [11]) was “inactive”, the Activity (Acinetobacter baumannii [3]) was “inactive” and the Activity (Acinetobacter baumannii [4]) was “inactive”. The Activity (Acinetobacter baumannii [5]) was “inactive”.

With `C[C@@H](O)[C@H]1C(=O)N2C(C(=O)O)=C(SCCNC=N)C[C@H]12` the Activity (Acinetobacter baumannii [1]) was “Active”, the Activity (Acinetobacter baumannii [2]) was “Active” and the Activity (Acinetobacter baumannii [12]) was “inactive”. For the same compound, the Activity (Acinetobacter baumannii [8]) was “Active”, the Activity (Acinetobacter baumannii [3]) was “Active” and the Activity (Acinetobacter baumannii [4]) was “Active”. The Activity (Acinetobacter baumannii [5]) was “Active”.

In the case of `C[C@H]1[C@H](NC(=O)/C(=N\OC(C)(C)C(=O)O)c2csc(N)n2)C(=O)N1S(=O)(=O)O`, the Activity (Acinetobacter baumannii [1]) is reported as “inactive”, the Activity (Acinetobacter baumannii [2]) is reported as “inactive” and the Activity (Acinetobacter baumannii [8]) is reported as “inactive”. The Activity (Acinetobacter baumannii [3]) was “inactive”, the Activity (Acinetobacter baumannii [4]) was “inactive” and the Activity (Acinetobacter baumannii [5]) was “inactive”.

In the case of COLISTIN, the Activity (Acinetobacter baumannii [13]) is reported as “inactive”, the Activity (Acinetobacter baumannii [14]) is reported as “Active” and the MIC (Acinetobacter baumannii [15]) is reported as 0.75 µg/mL. The MIC (Acinetobacter baumannii [16]) was 0.75 µg/mL, the Activity (Acinetobacter baumannii [17]) was “inactive” and the MIC (Acinetobacter baumannii [18]) was 1.5 µg/mL. The Activity (Acinetobacter baumannii [19]) was “inactive”, the Activity (Acinetobacter baumannii [20]) was “Active” and the MIC (Acinetobacter baumannii [21]) was 0.75 µg/mL. The MIC (Acinetobacter baumannii [22]) was 2 µg/mL, the MIC (Acinetobacter baumannii [23]) was 1.5 µg/mL and the MIC (Acinetobacter baumannii [24]) was 1.5 µg/mL. For the same compound, the MIC (Acinetobacter baumannii [25]) was 1.5 µg/mL, the Activity (Acinetobacter baumannii [26]) was “inactive” and the MIC (Acinetobacter baumannii [27]) was 1 µg/mL. The Activity (Acinetobacter baumannii [28]) was “inactive”, the MIC (Acinetobacter baumannii [29]) was 1.5 µg/mL and the Activity (Acinetobacter baumannii [30]) was “Active”. For the same compound, the Activity (Acinetobacter baumannii [31]) was “Active”, the MIC (Acinetobacter baumannii [32]) was 0.75 µg/mL and the MIC (Acinetobacter baumannii [33]) was 1.5 µg/mL. The Activity (Acinetobacter baumannii [34]) was “inactive”, the Activity (Acinetobacter baumannii [35]) was “inactive” and the Activity (Acinetobacter baumannii [36]) was “inactive”. The MIC (Acinetobacter baumannii [37]) was > 4 µg/mL, the Activity (Acinetobacter baumannii [38]) was “inactive” and the Activity (Acinetobacter baumannii [39]) was “Active”. For the same compound, the Activity (Acinetobacter baumannii [40]) was “inactive” and the Activity (Acinetobacter baumannii [41]) was “Active”.
